In PubChem BioAssay AID493046 (Johns Hopkins Ion Channel Center, 2011) one finds outcome data, which are given here for 5 compounds.

Calls of active or inactive are those of the source.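 Rule for the calls: active = KCNQ5 potassium channel activity raised or lowered at any tested dose, with a dose response curve obtained; inactive = no effect at any dose, or no curve obtained.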

Potassium voltage-gated channel subfamily KQT member 5 (Homo sapiens), sequence (Q9NR82 whole entry, looked up): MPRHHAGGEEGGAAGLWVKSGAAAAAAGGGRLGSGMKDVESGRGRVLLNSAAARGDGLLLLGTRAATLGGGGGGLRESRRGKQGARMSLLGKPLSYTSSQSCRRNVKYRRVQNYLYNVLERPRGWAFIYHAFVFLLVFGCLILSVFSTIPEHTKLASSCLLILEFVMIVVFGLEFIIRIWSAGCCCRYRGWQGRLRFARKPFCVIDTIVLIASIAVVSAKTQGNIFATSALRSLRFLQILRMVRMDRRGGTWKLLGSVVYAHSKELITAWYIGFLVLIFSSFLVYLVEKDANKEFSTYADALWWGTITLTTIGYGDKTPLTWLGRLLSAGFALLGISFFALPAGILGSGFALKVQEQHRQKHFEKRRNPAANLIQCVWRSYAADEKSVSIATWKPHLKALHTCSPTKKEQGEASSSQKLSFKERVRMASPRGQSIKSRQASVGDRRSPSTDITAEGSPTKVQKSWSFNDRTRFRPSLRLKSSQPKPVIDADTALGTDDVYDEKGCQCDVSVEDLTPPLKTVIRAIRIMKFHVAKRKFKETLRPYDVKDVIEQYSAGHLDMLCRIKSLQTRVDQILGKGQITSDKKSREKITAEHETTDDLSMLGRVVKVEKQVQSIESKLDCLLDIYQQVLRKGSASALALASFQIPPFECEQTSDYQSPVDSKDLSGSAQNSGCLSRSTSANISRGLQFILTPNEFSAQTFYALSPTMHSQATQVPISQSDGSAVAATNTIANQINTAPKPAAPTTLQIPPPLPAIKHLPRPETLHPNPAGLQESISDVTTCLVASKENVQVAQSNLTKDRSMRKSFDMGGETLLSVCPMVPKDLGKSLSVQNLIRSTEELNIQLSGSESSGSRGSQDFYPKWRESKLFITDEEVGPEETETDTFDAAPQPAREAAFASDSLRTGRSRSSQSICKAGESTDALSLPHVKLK

This assay concerns the target Potassium voltage-gated channel subfamily KQT member 5 (Homo sapiens) (UniProt Q9NR82). In words: KCNQ5 activity selectivity test – cell-based, thallium flux, selectivity assay for KCNQ2 activator project, dose response (AID 493046). To be noted: CHO-K1 transfected KCNQ5, FluxOR thallium flux fluorescence; series mostly up to 30 µM. The gist of the method:
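assay system = CHO-K1 cells transiently transfected with human KCNQ5 channel | timing = transfection 24 h before, dye 90 min, compound 20 min, room temperature | detection = kinetic fluorescence of thallium flux with FluxOR dye | benchmarks = vehicle controls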
For `Cc1ccc(C)c(NC(=O)C2CC3CCC2C3)c1` (stereo not given), the compound was called inactive.

Regarding `CCCCC(=O)Nc1c(C)cc(C)cc1Cl`, the compound was called inactive.

Turning to `Cc1cccc(C)c1NC(=O)C1CC2CCC1C2` (stereo not given), the compound was called inactive.

On to `Cc1cc(C)c(NC(=O)CC(C)(C)C)c(Cl)c1`, for which the outcome was inactive.

As to `Cc1cc(C)c(NC(=O)C2CC3CCC2C3)c(C)c1` (stereo not given), the compound was classed as inactive.
